# Test results: ChEMBL document CHEMBL1255259, “Phosphorothioate-modified oligodeoxynucleotides inhibit human cytomegalovirus replication by blocking virus entry” (Antimicrob Agents Chemother, 2008)
# Active and inactive are the calls of the source. The rule behind the calls is not given here.
# Assays:
# Human betaherpesvirus 5 [1] = test: Antimicrobial activity against Human cytomegalovirus AD169 infected in compound pretreated HELF assessed as inhibition of viral replication measured after 6 days post-infection; assay type: functional, organism-based; settings: Human betaherpesvirus 5, AD169, HELF
# How it was run: (§1)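 HELF pretreated with ODN 1 h before infection with HCMV AD169 (MOI 1); ODN kept in medium after 2 h adsorption at 37°C. At 6 days p.i., cells plus supernatants sonicated and titrated by plaque assay on HELF; plaques counted microscopically, expressed as PFU/ml (log10) or % of control. IC50/IC90 by linear regression; duplicate wells, three independent experiments, means ± SD.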
# [2] = Cytotoxicity against HELF assessed as cell viability after 6 days by MTT assay; assay type: cell-based; settings: human, HELF cells
# How it was run: (§2)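 HELF exposed to rising ODN concentrations (up to 10 μM) for 6 days; viable cells measured by MTT. CC50 taken as concentration that cuts viability to 50%.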
# [3] = Cytotoxicity against HELF assessed as cell viability by MTT assay after 6 days at <=10 uM; assay type: cell-based; settings: human, 144 h; how it was run: as §2
# Human betaherpesvirus 5 [4] = test: Antimicrobial activity against Human cytomegalovirus AD169 infected in HELF assessed as inhibition of viral replication at 0.1 uM measured after 6 days post-infection; assay type: functional, organism-based
# Human betaherpesvirus 5 [5] = test: Antimicrobial activity against Human cytomegalovirus AD169 infected in HELF assessed as inhibition of viral replication at 1 uM measured after 6 days post-infection; assay type: functional, organism-based
# Human betaherpesvirus 5 [6] = test: Antimicrobial activity against 0.1 uM compound pretreated Human cytomegalovirus AD169 infected in HELF assessed as reduction in viral titer 37 degC; assay type: functional, organism-based
# How it was run: (§3)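 HCMV AD169 (10^4 PFU) incubated with ODN at 0.1 μM at 4 or 37°C for various times; samples then diluted to bring ODN below an antivirally active level; residual infectivity titrated by plaque assay on HELF. Means ± SD of three independent experiments.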
# Human betaherpesvirus 5 [7] = test: Antimicrobial activity against Human cytomegalovirus AD169 infected in 0.1 uM compound pretreated HELF assessed as inhibition of viral replication measured after 6 days post-infection; assay type: functional, organism-based; how it was run: as §1
# Human betaherpesvirus 5 [8] = test: Antimicrobial activity against Human cytomegalovirus AD169 infected in 1 uM compound pretreated HELF assessed as inhibition of viral replication measured after 6 days post-infection; assay type: functional, organism-based; how it was run: as §1
# Human betaherpesvirus 5 [9] = test: Antimicrobial activity against 0.1 uM compound pretreated Human cytomegalovirus AD169 infected in HELF assessed as reduction in viral titer at 4 degC; assay type: functional, organism-based; how it was run: as §3
# Human alphaherpesvirus 1 [10] = test: Antimicrobial activity against Human herpesvirus 1 infected in compound pretreated HELF assessed as inhibition of viral replication at 1 uM; assay type: functional, organism-based
# How it was run: (§4)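 HELF pretreated with ODN (0.1 or 1 μM) 1 h before infection with a clinical HSV-1 isolate at MOI 0.1; ODN kept in medium after 2 h adsorption. Harvest at 48 h p.i., sonication, plaque titration on Vero cells. Means ± SD of three independent experiments.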
# Human alphaherpesvirus 1 [11] = test: Antimicrobial activity against Human herpesvirus 1 infected in compound pretreated HELF assessed as inhibition of viral replication at 0.1 uM; assay type: functional, organism-based; how it was run: as §4
IC50 (Human betaherpesvirus 5 [1]),IC90 (Human betaherpesvirus 5 [1]),Structure (SMILES),CC50 at 144 h [2],Activity [3],inhibition (Human betaherpesvirus 5 [4]),inhibition (Human betaherpesvirus 5 [5]),inhibition (Human betaherpesvirus 5 [6]),inhibition (Human betaherpesvirus 5 [7]),inhibition (Human betaherpesvirus 5 [8]),inhibition (Human betaherpesvirus 5 [9]),inhibition (Human alphaherpesvirus 1 [10]),inhibition (Human alphaherpesvirus 1 [11])
20 nM,100 nM,Cc1cn([C@H]2C[C@H](OP(O)(=S)OC[C@H]3O[C@@H](n4ccc(N)nc4=O)[C@H](O)[C@@H]3OP(O)(=S)OC[C@H]3O[C@@H](n4cnc5c(=O)[nH]c(N)nc54)[C@H](O)[C@@H]3OP(O)(=S)OC[C@H]3O[C@@H](n4cc(C)c(=O)[nH]c4=O)C[C@@H]3OP(O)(=S)OC[C@H]3O[C@@H](n4ccc(N)nc4=O)[C@H](O)[C@@H]3OP(O)(=S)OC[C@H]3O[C@@H](n4cnc5c(=O)[nH]c(N)nc54)[C@H](O)[C@@H]3OP(O)(=S)OC[C@H]3O[C@@H](n4cc(C)c(=O)[nH]c4=O)C[C@@H]3OP(O)(=S)OC[C@H]3O[C@@H](n4cc(C)c(=O)[nH]c4=O)C[C@@H]3OP(O)(=S)OC[C@H]3O[C@@H](n4cc(C)c(=O)[nH]c4=O)C[C@@H]3OP(O)(=S)OC[C@H]3O[C@@H](n4cc(C)c(=O)[nH]c4=O)C[C@@H]3OP(O)(=S)OC[C@H]3O[C@@H](n4cnc5c(=O)[nH]c(N)nc54)[C@H](O)[C@@H]3OP(O)(=S)OC[C@H]3O[C@@H](n4cc(C)c(=O)[nH]c4=O)C[C@@H]3OP(O)(=S)OC[C@H]3O[C@@H](n4ccc(N)nc4=O)[C@H](O)[C@@H]3OP(O)(=S)OC[C@H]3O[C@@H](n4cnc5c(=O)[nH]c(N)nc54)[C@H](O)[C@@H]3OP(O)(=S)OC[C@H]3O[C@@H](n4cc(C)c(=O)[nH]c4=O)C[C@@H]3OP(O)(=S)OC[C@H]3O[C@@H](n4cc(C)c(=O)[nH]c4=O)C[C@@H]3OP(O)(=S)OC[C@H]3O[C@@H](n4cc(C)c(=O)[nH]c4=O)C[C@@H]3OP(O)(=S)OC[C@H]3O[C@@H](n4cc(C)c(=O)[nH]c4=O)C[C@@H]3OP(O)(=S)OC[C@H]3O[C@@H](n4cc(C)c(=O)[nH]c4=O)C[C@@H]3OP(O)(=S)OC[C@H]3O[C@@H](n4cc(C)c(=O)[nH]c4=O)C[C@@H]3OP(O)(=S)OC[C@H]3O[C@@H](n4cc(C)c(=O)[nH]c4=O)C[C@@H]3OP(O)(=S)OC[C@H]3O[C@@H](n4ccc(N)nc4=O)[C@H](O)[C@@H]3OP(O)(=S)OC[C@H]3O[C@@H](n4cnc5c(=O)[nH]c(N)nc54)[C@H](O)[C@@H]3OP(O)(=S)OC[C@H]3O[C@@H](n4cnc5c(N)ncnc54)[C@H](O)[C@@H]3OP(O)(O)=S)[C@@H](CO)O2)c(=O)[nH]c1=O (stereo partly specified),> 10000 nM,Non-toxic,inactive,inactive,inactive,Active,Active,inactive,inactive,inactive
40 nM,900 nM,Cc1cn([C@H]2C[C@H](OP(O)(O)=S)[C@@H](COP(O)(=S)O[C@H]3C[C@H](n4cc(C)c(=O)[nH]c4=O)O[C@@H]3COP(O)(=S)O[C@H]3[C@@H](O)[C@H](n4cnc5c(=O)[nH]c(N)nc54)O[C@@H]3COP(O)(=S)O[C@H]3[C@@H](O)[C@H](n4ccc(N)nc4=O)O[C@@H]3COP(O)(=S)O[C@H]3[C@@H](O)[C@H](n4cnc5c(N)ncnc54)O[C@@H]3COP(O)(=S)O[C@H]3[C@@H](O)[C@H](n4cnc5c(=O)[nH]c(N)nc54)O[C@@H]3COP(O)(=S)O[C@H]3C[C@H](n4cc(C)c(=O)[nH]c4=O)O[C@@H]3COP(O)(=S)O[C@H]3[C@@H](O)[C@H](n4ccc(N)nc4=O)O[C@@H]3COP(O)(=S)O[C@H]3[C@@H](O)[C@H](n4ccc(N)nc4=O)O[C@@H]3COP(O)(=S)O[C@H]3C[C@H](n4cc(C)c(=O)[nH]c4=O)O[C@@H]3COP(O)(=S)O[C@H]3C[C@H](n4cc(C)c(=O)[nH]c4=O)O[C@@H]3COP(O)(=S)O[C@H]3[C@@H](O)[C@H](n4cnc5c(=O)[nH]c(N)nc54)O[C@@H]3COP(O)(=S)O[C@H]3[C@@H](O)[C@H](n4ccc(N)nc4=O)O[C@@H]3COP(O)(=S)O[C@H]3[C@@H](O)[C@H](n4cnc5c(N)ncnc54)O[C@@H]3COP(O)(=S)O[C@H]3[C@@H](O)[C@H](n4cnc5c(=O)[nH]c(N)nc54)O[C@@H]3COP(O)(=S)O[C@H]3C[C@H](n4cc(C)c(=O)[nH]c4=O)O[C@@H]3COP(O)(=S)O[C@H]3[C@@H](O)[C@H](n4cnc5c(N)ncnc54)O[C@@H]3COP(O)(=S)O[C@H]3[C@@H](O)[C@H](n4ccc(N)nc4=O)O[C@@H]3COP(O)(=S)O[C@H]3[C@@H](O)[C@H](n4ccc(N)nc4=O)O[C@@H]3COP(O)(=S)O[C@H]3C[C@H](n4cc(C)c(=O)[nH]c4=O)O[C@@H]3CO)O2)c(=O)[nH]c1=O (stereo partly specified),> 10000 nM,Non-toxic,inactive,inactive,inactive,Active,Active,inactive,inactive,inactive
50 nM,800 nM,Cc1cn([C@H]2C[C@H](OP(O)(O)=S)[C@@H](COP(O)(=S)O[C@H]3C[C@H](n4cc(C)c(=O)[nH]c4=O)O[C@@H]3COP(O)(=S)O[C@H]3[C@@H](O)[C@H](n4cnc5c(=O)[nH]c(N)nc54)O[C@@H]3COP(O)(=S)O[C@H]3[C@@H](O)[C@H](n4ccc(N)nc4=O)O[C@@H]3COP(O)(=S)O[C@H]3C[C@H](n4cc(C)c(=O)[nH]c4=O)O[C@@H]3COP(O)(=S)O[C@H]3[C@@H](O)[C@H](n4cnc5c(=O)[nH]c(N)nc54)O[C@@H]3COP(O)(=S)O[C@H]3C[C@H](n4cc(C)c(=O)[nH]c4=O)O[C@@H]3COP(O)(=S)O[C@H]3C[C@H](n4cc(C)c(=O)[nH]c4=O)O[C@@H]3COP(O)(=S)O[C@H]3C[C@H](n4cc(C)c(=O)[nH]c4=O)O[C@@H]3COP(O)(=S)O[C@H]3C[C@H](n4cc(C)c(=O)[nH]c4=O)O[C@@H]3COP(O)(=S)O[C@H]3[C@@H](O)[C@H](n4cnc5c(=O)[nH]c(N)nc54)O[C@@H]3COP(O)(=S)O[C@H]3[C@@H](O)[C@H](n4ccc(N)nc4=O)O[C@@H]3COP(O)(=S)O[C@H]3C[C@H](n4cc(C)c(=O)[nH]c4=O)O[C@@H]3COP(O)(=S)O[C@H]3[C@@H](O)[C@H](n4cnc5c(=O)[nH]c(N)nc54)O[C@@H]3COP(O)(=S)O[C@H]3[C@@H](O)[C@H](n4ccc(N)nc4=O)O[C@@H]3COP(O)(=S)O[C@H]3C[C@H](n4cc(C)c(=O)[nH]c4=O)O[C@@H]3COP(O)(=S)O[C@H]3C[C@H](n4cc(C)c(=O)[nH]c4=O)O[C@@H]3COP(O)(=S)O[C@H]3C[C@H](n4cc(C)c(=O)[nH]c4=O)O[C@@H]3COP(O)(=S)O[C@H]3[C@@H](O)[C@H](n4cnc5c(=O)[nH]c(N)nc54)O[C@@H]3COP(O)(=S)O[C@H]3[C@@H](O)[C@H](n4ccc(N)nc4=O)O[C@@H]3COP(O)(=S)O[C@H]3C[C@H](n4cc(C)c(=O)[nH]c4=O)O[C@@H]3COP(O)(=S)O[C@H]3[C@@H](O)[C@H](n4cnc5c(=O)[nH]c(N)nc54)O[C@@H]3COP(O)(=S)O[C@H]3[C@@H](O)[C@H](n4ccc(N)nc4=O)O[C@@H]3COP(O)(=S)O[C@H]3C[C@H](n4cc(C)c(=O)[nH]c4=O)O[C@@H]3CO)O2)c(=O)[nH]c1=O (stereo partly specified),> 10000 nM,Non-toxic,inactive,inactive,inactive,Active,Active,inactive,inactive,inactive
